The text below walks through data of ChEMBL document CHEMBL1132764, “Solution-phase combinatorial synthesis and evaluation of piperazine-2,5-dione derivatives” (2000).

In brackets after ≈: the same amount, converted by molar mass. Where only a bound is given, the exact number is not on record here.

Assay [1] concerns Artemia salina. As to the kind of experiment: (§1) Compound was tested for brine shrimp (Artemia salina) toxicity measured as the lowest value at which severe inhibition of nauplii movement was observed. Format: functional. The method in brief:
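Artemia salina eggs held 24 h in artificial seawater; about 20 nauplii per well in 980 µL brine. Compound added as 1-100 µg in 20 µL DMSO, top concentration 100 µg/mL, each concentration in quadruplicate. Incubated 24 h at 26 °C. Larvae scored against DMSO controls (control deaths <10%). Assay conditions validated with caffeine.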

Assay [2] concerns Artemia salina. Described as §1. Format: functional. Conditions: read-out: LD50 (the source's name). In short, it runs like this:
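Artemia salina eggs held 24 h in artificial seawater; about 20 nauplii per well in 980 µL brine. Compound added at 1-100 µg in 20 µL DMSO, top level 100 µg/mL (solubility limit), each concentration in quadruplicate. Incubated 24 h at 26 °C. Nauplii movement inhibition and survival scored against DMSO controls, with control deaths <10%.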

For `COc1ccc(/C=c2\[nH]c(=O)/c(=C/c3cc(OC)c(OC)c(OC)c3)[nH]c2=O)cc1OC`, the “lowest concentration causing severe inhibition of nauplii movement” value in assay [1] was found to be 100 µg/mL.
Consider `COc1cc(/C=c2\[nH]c(=O)/c(=C/c3cccs3)[nH]c2=O)cc(OC)c1OC`, for which the “lowest concentration causing severe inhibition of nauplii movement” value in assay [1] was above 100 µg/mL.
Same read-out and setting: then `COc1cc(OC)c(/C=c2\[nH]c(=O)/c(=C/c3ccccn3)[nH]c2=O)c(OC)c1`, with above 100 µg/mL; and `COc1cc(OC)c(/C=c2\[nH]c(=O)/c(=C/c3c[nH]c4ccccc34)[nH]c2=O)c(OC)c1`, with above 100 µg/mL.
In the case of `O=c1[nH]/c(=C\c2ccc(Cl)cc2)c(=O)[nH]/c1=C\c1ccc(Cl)cc1`, the “lowest concentration causing severe inhibition of nauplii movement” value in assay [1] was above 100 µg/mL.
Same read-out and setting: then `C/C=C/C=c1\[nH]c(=O)/c(=C/CC)[nH]c1=O`, with above 100 µg/mL; and `COc1ccc(/C=c2\[nH]c(=O)/c(=C/c3ccccc3[N+](=O)[O-])[nH]c2=O)cc1`, with above 100 µg/mL; and `O=c1[nH]/c(=C\c2ccc([N+](=O)[O-])cc2)c(=O)[nH]/c1=C\c1ccccc1`, with above 100 µg/mL.
On to `CC/C=c1\[nH]c(=O)/c(=C/C(C)C)[nH]c1=O`, for which the “lowest concentration causing severe inhibition of nauplii movement” value in assay [1] was above 100 µg/mL.
Same read-out and setting: then `O=c1[nH]/c(=C\c2ccccc2[N+](=O)[O-])c(=O)[nH]/c1=C\c1ccccc1`, with above 100 µg/mL; and `C/C=c1\[nH]c(=O)c(=CC=Cc2ccccc2)[nH]c1=O`, with above 100 µg/mL.
Still for that read-out and setting: then `COc1cc(/C=c2\[nH]c(=O)/c(=C/c3c[nH]c4ccccc34)[nH]c2=O)cc(OC)c1`, with above 100 µg/mL; and `COc1cc(OC)c(/C=c2\[nH]c(=O)/c(=C/c3cc(OC)c(OC)c(OC)c3)[nH]c2=O)c(OC)c1`, with above 100 µg/mL; and `CC(C)/C=c1\[nH]c(=O)c(=CC=Cc2ccccc2)[nH]c1=O`, with above 100 µg/mL.
As for `COc1cc(/C=c2\[nH]c(=O)/c(=C/c3cccs3)[nH]c2=O)cc(OC)c1`, the LC50 in assay [2] came out at 18 µg/mL (≈ 50.5 µM).
For the compound `O=c1[nH]/c(=C\c2ccc(Cl)cc2)c(=O)[nH]/c1=C\c1ccccc1`, the “lowest concentration causing severe inhibition of nauplii movement” value in assay [1] was above 100 µg/mL.
The same measure, in the same setting: then `COc1ccc(/C=c2\[nH]c(=O)/c(=C/c3ccc([N+](=O)[O-])cc3)[nH]c2=O)cc1`, with above 100 µg/mL; and `COc1cc(OC)c(/C=c2\[nH]c(=O)/c(=C/c3c(OC)cc(OC)cc3OC)[nH]c2=O)c(OC)c1`, with 100 µg/mL; and `CC/C=c1\[nH]c(=O)/c(=C/CCCCC)[nH]c1=O`, with 100 µg/mL.
On to `CC/C=c1\[nH]c(=O)/c(=C/CC)[nH]c1=O`, for which the “lowest concentration causing severe inhibition of nauplii movement” value in assay [1] was above 100 µg/mL.
For the compound `COc1ccc(/C=c2\[nH]c(=O)/c(=C/c3ccccc3)[nH]c2=O)cc1`, the “lowest concentration causing severe inhibition of nauplii movement” value in assay [1] was above 100 µg/mL.
The same measure, in the same setting: then `C/C=c1\[nH]c(=O)/c(=C/CCCCC)[nH]c1=O`, with above 100 µg/mL; and `O=c1[nH]/c(=C\c2ccccc2[N+](=O)[O-])c(=O)[nH]/c1=C\c1ccc(Cl)cc1`, with above 100 µg/mL; and `O=c1[nH]/c(=C\c2c[nH]c3ccccc23)c(=O)[nH]/c1=C\c1cccs1`, with above 100 µg/mL.
For the compound `O=c1[nH]/c(=C\c2ccc([N+](=O)[O-])cc2)c(=O)[nH]/c1=C\c1ccc(Cl)cc1`, the “lowest concentration causing severe inhibition of nauplii movement” value in assay [1] is above 100 µg/mL.
On the same count and under the same terms, then `O=c1[nH]/c(=C\c2cccs2)c(=O)[nH]/c1=C\c1ccccn1`, with 100 µg/mL; and `COc1cc(/C=c2\[nH]c(=O)/c(=C/c3c(OC)cc(OC)cc3OC)[nH]c2=O)cc(OC)c1`, with 100 µg/mL; and `C/C=c1\[nH]c(=O)/c(=C/CC)[nH]c1=O`, with above 100 µg/mL.
Still for that read-out and setting: then `O=c1[nH]/c(=C\c2ccccc2)c(=O)[nH]/c1=C\c1ccccc1`, with above 100 µg/mL.
`COc1cc(OC)c(/C=c2\[nH]c(=O)/c(=C/c3ccc(OC)c(OC)c3)[nH]c2=O)c(OC)c1`: the “lowest concentration causing severe inhibition of nauplii movement” value in assay [1] is above 100 µg/mL.
For the compound `C/C=C/C=c1\[nH]c(=O)/c(=C/CCCCC)[nH]c1=O`, in assay [1], the “lowest concentration causing severe inhibition of nauplii movement” value is 100 µg/mL.
For `CC(C)/C=c1\[nH]c(=O)/c(=C/C(C)C)[nH]c1=O`, the “lowest concentration causing severe inhibition of nauplii movement” value in assay [1] is above 100 µg/mL.
In the case of `COc1ccc(/C=c2\[nH]c(=O)/c(=C/c3ccccn3)[nH]c2=O)cc1OC`, the LC50 in assay [2] worked out at 60 µg/mL (≈ 171 µM).
With `O=c1[nH]/c(=C\c2ccc(O)cc2)c(=O)[nH]/c1=C\c1ccccc1`, in assay [1], the “lowest concentration causing severe inhibition of nauplii movement” value was above 100 µg/mL.
With `O=c1[nH]/c(=C\c2ccccc2[N+](=O)[O-])c(=O)[nH]/c1=C\c1ccccc1[N+](=O)[O-]`, the “lowest concentration causing severe inhibition of nauplii movement” value in assay [1] is above 100 µg/mL.
Same read-out and setting: then `C/C=C/C=c1\[nH]c(=O)/c(=C/C(C)C)[nH]c1=O`, with above 100 µg/mL; and `COc1cc(/C=c2\[nH]c(=O)/c(=C/c3cc(OC)c(OC)c(OC)c3)[nH]c2=O)cc(OC)c1`, with 100 µg/mL.
On the same count and under the same terms, then `O=c1[nH]/c(=C\c2cccs2)c(=O)[nH]/c1=C\c1cccs1`, with above 100 µg/mL; and `C/C=C/C=c1\[nH]c(=O)/c(=C/C=C/C)[nH]c1=O`, with above 100 µg/mL; and `CCCCC/C=c1\[nH]c(=O)/c(=C/CCCCC)[nH]c1=O`, with 100 µg/mL.
Still for that read-out and setting: then `O=c1[nH]/c(=C\c2ccc([N+](=O)[O-])cc2)c(=O)[nH]/c1=C\c1ccc([N+](=O)[O-])cc1`, with above 100 µg/mL; and `COc1cc(/C=c2\[nH]c(=O)/c(=C/c3cc(OC)c(OC)c(OC)c3)[nH]c2=O)cc(OC)c1OC`, with above 100 µg/mL.
Regarding `CCCCC/C=c1\[nH]c(=O)/c(=C/C(C)C)[nH]c1=O`, in assay [1], the “lowest concentration causing severe inhibition of nauplii movement” value was above 100 µg/mL.
Take `CC/C=c1\[nH]c(=O)c(=CC=Cc2ccccc2)[nH]c1=O`: in assay [1], the “lowest concentration causing severe inhibition of nauplii movement” value was above 100 µg/mL.
Same read-out and setting: then `O=c1[nH]/c(=C\c2c[nH]c3ccccc23)c(=O)[nH]/c1=C\c1c[nH]c2ccccc12`, with above 100 µg/mL; and `O=c1[nH]/c(=C\c2ccccn2)c(=O)[nH]/c1=C\c1ccccn1`, with 100 µg/mL; and `COc1cc(/C=c2\[nH]c(=O)/c(=C/c3ccc(OC)c(OC)c3)[nH]c2=O)cc(OC)c1`, with above 100 µg/mL.
Still for that read-out and setting: then `COc1ccc(/C=c2\[nH]c(=O)/c(=C/c3ccc(OC)cc3)[nH]c2=O)cc1`, with above 100 µg/mL; and `C/C=c1\[nH]c(=O)/c(=C/C=C/C)[nH]c1=O`, with above 100 µg/mL; and `COc1ccc(/C=c2\[nH]c(=O)/c(=C/c3ccc(Cl)cc3)[nH]c2=O)cc1`, with above 100 µg/mL.
For the compound `O=c1[nH]/c(=C\c2c[nH]c3ccccc23)c(=O)[nH]/c1=C\c1ccccn1`, in assay [1], the “lowest concentration causing severe inhibition of nauplii movement” value was above 100 µg/mL.
On the same count and under the same terms, then `COc1cc(/C=c2\[nH]c(=O)/c(=C/c3ccccn3)[nH]c2=O)cc(OC)c1OC`, with 100 µg/mL; and `COc1cc(/C=c2\[nH]c(=O)/c(=C/c3cc(OC)cc(OC)c3)[nH]c2=O)cc(OC)c1`, with above 100 µg/mL; and `COc1cc(OC)c(/C=c2\[nH]c(=O)/c(=C/c3cccs3)[nH]c2=O)c(OC)c1`, with above 100 µg/mL.
Consider `O=c1[nH]/c(=C\c2ccccc2[N+](=O)[O-])c(=O)[nH]/c1=C\c1ccc([N+](=O)[O-])cc1`, for which the “lowest concentration causing severe inhibition of nauplii movement” value in assay [1] is above 100 µg/mL.
For `COc1ccc(/C=c2\[nH]c(=O)/c(=C/c3cccs3)[nH]c2=O)cc1OC`, in assay [1], the “lowest concentration causing severe inhibition of nauplii movement” value was above 100 µg/mL.
Turning to `COc1ccc(/C=c2\[nH]c(=O)/c(=C/c3ccc(OC)c(OC)c3)[nH]c2=O)cc1OC`, in assay [1], the “lowest concentration causing severe inhibition of nauplii movement” value was above 100 µg/mL.
The same measure, in the same setting: then `COc1cc(/C=c2\[nH]c(=O)/c(=C/c3c[nH]c4ccccc34)[nH]c2=O)cc(OC)c1OC`, with 100 µg/mL; and `C/C=c1\[nH]c(=O)/c(=C/C)[nH]c1=O`, with 100 µg/mL.
As to `COc1cc(/C=c2\[nH]c(=O)/c(=C/c3ccccn3)[nH]c2=O)cc(OC)c1`, in assay [2], the LC50 came to 36 µg/mL (≈ 102 µM).
`COc1ccc(/C=c2\[nH]c(=O)/c(=C/c3c[nH]c4ccccc34)[nH]c2=O)cc1OC`: the “lowest concentration causing severe inhibition of nauplii movement” value in assay [1] is above 100 µg/mL.
